Measured values: ChEMBL document CHEMBL4715745, “Synthesis and biological evaluation of novel FK228 analogues as potential isoform selective HDAC inhibitors” (Eur J Med Chem, 2016)

Test system: MKN-28
Assay: Growth inhibition of human MKN-28 cells measured after 48 hrs by sulforhodamine B assay
Type: functional
Details: not given
How it was run: (§1)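 Panel of 39 human cancer cell lines tested at the Japanese Foundation for Cancer Research. Five concentrations per compound, spanning 10⁻¹¹–10⁻⁷ M, 10⁻¹⁰–10⁻⁶ M or 10⁻⁸–10⁻⁴ M, were used to build dose-response curves. GI₅₀ is the concentration giving 50% growth inhibition relative to control.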

GI50 [nM] | Compound
2100 | CC(C)[C@H]1NC(=O)C[C@H]2/C=C/CCSSC[C@@H](NC1=O)C(=O)N[C@@H](Cc1ccccc1)C(=O)NCC(=O)O2

Test system: HT-29
Assay: Growth inhibition of human HT-29 cells measured after 48 hrs by sulforhodamine B assay
Type: functional
Details: not given
How it was run: as §1

GI50 [nM] | Compound
570 | CC(C)[C@H]1NC(=O)C[C@H]2/C=C/CCSSC[C@@H](NC1=O)C(=O)N[C@@H](Cc1ccccc1)C(=O)NCC(=O)O2

Test system: SNB-78
Assay: Growth inhibition of human SNB-78 cells measured after 48 hrs by sulforhodamine B assay
Type: functional
Details: not given
How it was run: as §1

Compound | GI50 [nM]
CC(C)[C@H]1NC(=O)C[C@H]2/C=C/CCSSC[C@@H](NC1=O)C(=O)N[C@@H](Cc1ccccc1)C(=O)NCC(=O)O2 | 540

Test system: OVCAR-8
Assay: Growth inhibition of human OVCAR-8 cells measured after 48 hrs by sulforhodamine B assay
Type: functional
Details: not given
How it was run: as §1

GI50 [nM] | Compound
1400 | CC(C)[C@H]1NC(=O)C[C@H]2/C=C/CCSSC[C@@H](NC1=O)C(=O)N[C@@H](Cc1ccccc1)C(=O)NCC(=O)O2

Test system: NCI-H23
Assay: Growth inhibition of human NCI-H23 cells measured after 48 hrs by sulforhodamine B assay
Type: functional
Details: not given
How it was run: as §1

GI50 [nM] | Compound
1100 | CC(C)[C@H]1NC(=O)C[C@H]2/C=C/CCSSC[C@@H](NC1=O)C(=O)N[C@@H](Cc1ccccc1)C(=O)NCC(=O)O2

Test system: OVCAR-3
Assay: Growth inhibition of human OVCAR-3 cells measured after 48 hrs by sulforhodamine B assay
Type: functional
Details: not given
How it was run: as §1

GI50 [nM] | Compound
1100 | CC(C)[C@H]1NC(=O)C[C@H]2/C=C/CCSSC[C@@H](NC1=O)C(=O)N[C@@H](Cc1ccccc1)C(=O)NCC(=O)O2

Test system: not listed separately
Assay: Growth inhibition of human HBC5 cells measured after 48 hrs by sulforhodamine B assay
Type: functional
Details: not given
How it was run: as §1

Compound | GI50 [nM]
CC(C)[C@H]1NC(=O)C[C@H]2/C=C/CCSSC[C@@H](NC1=O)C(=O)N[C@@H](Cc1ccccc1)C(=O)NCC(=O)O2 | 1900

Test system: MCF7
Assay: Growth inhibition of human MCF7 cells measured after 48 hrs by sulforhodamine B assay
Type: functional
Details: not given
How it was run: as §1

GI50 [nM] | Compound
1900 | CC(C)[C@H]1NC(=O)C[C@H]2/C=C/CCSSC[C@@H](NC1=O)C(=O)N[C@@H](Cc1ccccc1)C(=O)NCC(=O)O2

Test system: MDA-MB-231
Assay: Growth inhibition of human MDA-MB-231 cells measured after 48 hrs by sulforhodamine B assay
Type: functional
Details: not given
How it was run: as §1

GI50 [nM] | Compound
1200 | CC(C)[C@H]1NC(=O)C[C@H]2/C=C/CCSSC[C@@H](NC1=O)C(=O)N[C@@H](Cc1ccccc1)C(=O)NCC(=O)O2

Test system: OVCAR-5
Assay: Growth inhibition of human OVCAR-5 cells measured after 48 hrs by sulforhodamine B assay
Type: functional
Details: not given
How it was run: as §1

GI50 [nM] | Compound
1400 | CC(C)[C@H]1NC(=O)C[C@H]2/C=C/CCSSC[C@@H](NC1=O)C(=O)N[C@@H](Cc1ccccc1)C(=O)NCC(=O)O2

Test system: St-4
Assay: Growth inhibition of human St-4 cells measured after 48 hrs by sulforhodamine B assay
Type: functional
Details: not given
How it was run: as §1

Compound | GI50 [nM]
CC(C)[C@H]1NC(=O)C[C@H]2/C=C/CCSSC[C@@H](NC1=O)C(=O)N[C@@H](Cc1ccccc1)C(=O)NCC(=O)O2 | 2000

Test system: not listed separately
Assay: Growth inhibition of human BSY1 cells measured after 48 hrs by sulforhodamine B assay
Type: functional
Details: BSY-1
How it was run: as §1

Compound | GI50 [nM]
CC(C)[C@H]1NC(=O)C[C@H]2/C=C/CCSSC[C@@H](NC1=O)C(=O)N[C@@H](Cc1ccccc1)C(=O)NCC(=O)O2 | 1300

Test system: MKN-45
Assay: Growth inhibition of human MKN-45 cells measured after 48 hrs by sulforhodamine B assay
Type: functional
Details: not given
How it was run: as §1

GI50 [nM] | Compound
1800 | CC(C)[C@H]1NC(=O)C[C@H]2/C=C/CCSSC[C@@H](NC1=O)C(=O)N[C@@H](Cc1ccccc1)C(=O)NCC(=O)O2

Test system: not listed separately
Assay: Selectivity index, ratio of IC50 for mouse HDAC6 expressed in 293T cells to IC50 for human HDAC1 expressed in 293T cells using Ac-KGLGK(Ac)-MCA as substrate incubated for 30 mins in presence of 0.1 mM DTT by fluorescence plate reader assay
Details: 0.5 h
How it was run: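 Ratio of HDAC6 IC₅₀ to HDAC1 IC₅₀, taken as selectivity for class I HDAC1 over class II HDAC6. Both enzyme assays were run in the presence of 0.1 mM DTT.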

Compound | Ratio IC50
CC(C)[C@H]1NC(=O)C[C@H]2/C=C/CCSSC[C@@H](NC1=O)C(=O)N[C@@H](Cc1ccccc1)C(=O)NCC(=O)O2 | 9

Test system: MKN-74
Assay: Growth inhibition of human MKN-74 cells measured after 48 hrs by sulforhodamine B assay
Type: functional
Details: not given
How it was run: as §1

GI50 [nM] | Compound
500 | CC(C)[C@H]1NC(=O)C[C@H]2/C=C/CCSSC[C@@H](NC1=O)C(=O)N[C@@H](Cc1ccccc1)C(=O)NCC(=O)O2

Test system: SF-539
Assay: Growth inhibition of human SF-539 cells measured after 48 hrs by sulforhodamine B assay
Type: functional
Details: not given
How it was run: as §1

Compound | GI50 [nM]
CC(C)[C@H]1NC(=O)C[C@H]2/C=C/CCSSC[C@@H](NC1=O)C(=O)N[C@@H](Cc1ccccc1)C(=O)NCC(=O)O2 | 860

Test system: HCT-15
Assay: Growth inhibition of human HCT-15 cells measured after 48 hrs by sulforhodamine B assay
Type: functional
Details: not given
How it was run: as §1

GI50 [nM] | Compound
26000 | CC(C)[C@H]1NC(=O)C[C@H]2/C=C/CCSSC[C@@H](NC1=O)C(=O)N[C@@H](Cc1ccccc1)C(=O)NCC(=O)O2

Test system: NCI-H522
Assay: Growth inhibition of human NCI-H522 cells measured after 48 hrs by sulforhodamine B assay
Type: functional
Details: not given
How it was run: as §1

GI50 [nM] | Compound
200 | CC(C)[C@H]1NC(=O)C[C@H]2/C=C/CCSSC[C@@H](NC1=O)C(=O)N[C@@H](Cc1ccccc1)C(=O)NCC(=O)O2

Test system: OVCAR-4
Assay: Growth inhibition of human OVCAR-4 cells measured after 48 hrs by sulforhodamine B assay
Type: functional
Details: not given
How it was run: as §1

GI50 [nM] | Compound
1900 | CC(C)[C@H]1NC(=O)C[C@H]2/C=C/CCSSC[C@@H](NC1=O)C(=O)N[C@@H](Cc1ccccc1)C(=O)NCC(=O)O2

Test system: MKN-7
Assay: Growth inhibition of human MKN-7 cells measured after 48 hrs by sulforhodamine B assay
Type: functional
Details: not given
How it was run: as §1

GI50 [nM] | Compound
1900 | CC(C)[C@H]1NC(=O)C[C@H]2/C=C/CCSSC[C@@H](NC1=O)C(=O)N[C@@H](Cc1ccccc1)C(=O)NCC(=O)O2

Test system: LOX IMVI
Assay: Growth inhibition of human LOX IMVI cells measured after 48 hrs by sulforhodamine B assay
Type: functional
Details: not given
How it was run: as §1

Compound | GI50 [nM]
CC(C)[C@H]1NC(=O)C[C@H]2/C=C/CCSSC[C@@H](NC1=O)C(=O)N[C@@H](Cc1ccccc1)C(=O)NCC(=O)O2 | 160
